Reference: ChEMBL document CHEMBL1275336, “Identification of a novel pyrrole derivative endowed with antimycobacterial activity and protection index comparable to that of the current antitubercular drugs streptomycin and rifampin” (Bioorg Med Chem, 2010)
Values after ≈ are worked out from the molar mass of the structure shown.

Legend:
[1] = tested on: Mycobacterium tuberculosis; assay: Antimycobacterial activity against Mycobacterium tuberculosis H37Rv ATCC 27294 after 3 to 28 days by twofold dilution method; type: functional
In short: (§1)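 Twofold agar dilution in Middlebrook 7H11 with 10% OADC; plates held at 37 °C for 3 or 28 days. MIC is the lowest concentration giving complete inhibition of visible mycobacterial growth. Rifampin, streptomycin and BM521 served as references.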

[2] = tested on: Mycobacterium tuberculosis; assay: Antimycobacterial activity against Mycobacterium tuberculosis CIP 103471 after 3 to 28 days by twofold dilution method; type: functional; in short: as §1
[3] = Protection index, ratio of CC50 for Mycobacterium tuberculosis infected mouse J774A1 cells to MIC for Mycobacterium tuberculosis H37Rv ATCC 27294; type: functional, J774.A1
[4] = tested on: Mycobacterium tuberculosis; assay: Antimycobacterial activity against Mycobacterium tuberculosis H37Rv ATCC 27294 infected in mouse J774A1 cells assessed as reduction of bacterial growth at 1 ug/ml after 6 days relative to untreated control; type: functional, J774.A1; parameters: scale not given: the % may be the effect or the level left
[5] = tested on: Mycobacterium tuberculosis; assay: Antimycobacterial activity against Mycobacterium tuberculosis H37Rv ATCC 27294 infected in mouse J774A1 cells assessed as reduction of bacterial growth at 0.5 ug/ml after 6 days relative to untreated control; type: functional, J774.A1; parameters: scale not given: the % may be the effect or the level left
[6] = tested on: Mycobacterium tuberculosis; assay: Antimycobacterial activity against Mycobacterium tuberculosis H37Rv ATCC 27294 infected in mouse J774A1 cells assessed as reduction of bacterial growth at 0.25 ug/ml after 6 days relative to untreated control; type: functional, J774.A1; parameters: scale not given: the % may be the effect or the level left
[7] = tested on: Mycobacterium tuberculosis; assay: Antimycobacterial activity against Mycobacterium tuberculosis H37Rv ATCC 27294 infected in mouse J774A1 cells assessed as reduction of bacterial growth at 0.125 ug/ml after 6 days relative to untreated control; type: functional, J774.A1; parameters: scale not given: the % may be the effect or the level left

| SMILES | MIC [1] | MIC [2] | PI [3] | Activity [4] | Activity [5] | Activity [6] | Activity [7] |
| --- | --- | --- | --- | --- | --- | --- | --- |
| Cc1c(CN2CCSCC2)cc(-c2ccccc2C(F)(F)F)n1-c1ccc(F)cc1 | > 16 µg/mL | – | – | – | – | – | – |
| CSc1ccccc1-c1cc(CN2CCSCC2)c(C)n1-c1ccc(F)cc1 | 16 µg/mL (≈ 38.8 µM) | 16 µg/mL (≈ 38.8 µM) | 1.39 | – | – | – | – |
| CCCc1ccc(-n2c(-c3ccc(OC)cc3)cc(CN3CCSCC3)c2C)cc1 | 0.25 µg/mL (≈ 0.594 µM) | 0.25 µg/mL (≈ 0.594 µM) | 49.12 | – | – | – | – |
| CCCc1ccc(-n2c(-c3ccc(SC)cc3)cc(CN3CCSCC3)c2C)cc1 | 0.125 µg/mL (≈ 0.286 µM) | 0.5 µg/mL (≈ 1.14 µM) | 202 | – | – | – | – |
| Cc1c(CN2CCSCC2)cc(-c2ccc(C(F)(F)F)cc2)n1-c1ccc(F)cc1 | 1 µg/mL (≈ 2.3 µM) | – | 8.46 | – | – | – | – |
| Cc1ccc(-c2cc(CN3CCSCC3)c(C)n2-c2ccc(F)cc2)cc1 | 0.25 µg/mL (≈ 0.657 µM) | 0.125 µg/mL (≈ 0.328 µM) | 272.16 | – | – | – | – |
| Cc1c(CN2CCSCC2)cc(-c2ccc(F)cc2)n1-c1ccccc1C(F)(F)F | 4 µg/mL (≈ 9.21 µM) | – | 0.65 | – | – | – | – |
| CN[C@@H]1[C@H](O[C@H]2[C@H](O[C@H]3[C@H](O)[C@@H](O)[C@H](N=C(N)N)[C@@H](O)[C@@H]3N=C(N)N)O[C@@H](C)[C@]2(O)C=O)O[C@@H](CO)[C@H](O)[C@H]1O [STREPTOMYCIN] | 0.5 µg/mL (≈ 0.86 µM) | 0.5 µg/mL (≈ 0.86 µM) | >2000 | – | – | – | – |
| COc1ccc(-n2c(-c3ccc(F)cc3)cc(CN3CCSCC3)c2C)cc1 | 4 µg/mL (≈ 10.1 µM) | – | 5.32 | – | – | – | – |
| CCc1ccc(-n2c(-c3ccc(OC)cc3)cc(CN3CCSCC3)c2C)cc1 | 0.25 µg/mL (≈ 0.615 µM) | 0.5 µg/mL (≈ 1.23 µM) | 63.04 | – | – | – | – |
| CSc1ccc(-c2cc(CN3CCSCC3)c(C)n2-c2ccc(C)cc2)cc1 | 0.25 µg/mL (≈ 0.612 µM) | 0.25 µg/mL (≈ 0.612 µM) | 73.6 | – | – | – | – |
| COc1ccc(-c2cc(CN3CCSCC3)c(C)n2-c2ccc(C(C)C)cc2)cc1 | 0.25 µg/mL (≈ 0.594 µM) | 0.25 µg/mL (≈ 0.594 µM) | 40.88 | – | – | – | – |
| COc1ccccc1-n1c(-c2ccc(F)cc2)cc(CN2CCSCC2)c1C | > 16 µg/mL | – | – | – | – | – | – |
| CCc1ccc(-c2cc(CN3CCSCC3)c(C)n2-c2ccc(SC)cc2)cc1 | 0.25 µg/mL (≈ 0.591 µM) | 1 µg/mL (≈ 2.37 µM) | 102.96 | – | – | – | – |
| COc1ccc(-c2cc(CN3CCSCC3)c(C)n2-c2ccc(F)cc2)cc1 | 0.25 µg/mL (≈ 0.63 µM) | – | >480 | – | – | – | – |
| CO[C@H]1/C=C/O[C@@]2(C)Oc3c(C)c(O)c4c(O)c(c(/C=N/N5CCN(C)CC5)c(O)c4c3C2=O)NC(=O)/C(C)=C\C=C\[C@H](C)[C@H](O)[C@@H](C)[C@@H](O)[C@@H](C)[C@H](OC(C)=O)[C@@H]1C [RIFAMPIN] | 0.25 µg/mL (≈ 0.304 µM) | 0.25 µg/mL (≈ 0.304 µM) | 828.12 | 99.97% | 99.93% | 99.83% | 96.59% |

| SMILES | MIC [1] | MIC [2] | PI [3] | Activity [4] | Activity [5] | Activity [6] | Activity [7] |
| --- | --- | --- | --- | --- | --- | --- | --- |
| CSc1ccc(-c2cc(CN3CCSCC3)c(C)n2-c2ccc(F)cc2)cc1 | 0.125 µg/mL (≈ 0.303 µM) | < 0.125 µg/mL | >1000 | 99.81% | 99.72% | 99.02% | 96.12% |
| CCCc1ccc(-c2cc(CN3CCSCC3)c(C)n2-c2ccc(SC)cc2)cc1 | 0.25 µg/mL (≈ 0.572 µM) | 0.5 µg/mL (≈ 1.14 µM) | 359.68 | – | – | – | – |
| CCc1ccc(-n2c(-c3ccc(SC)cc3)cc(CN3CCSCC3)c2C)cc1 | 0.25 µg/mL (≈ 0.591 µM) | 0.25 µg/mL (≈ 0.591 µM) | 68.72 | – | – | – | – |
| CCCc1ccc(-c2cc(CN3CCSCC3)c(C)n2-c2ccc(OC)cc2)cc1 | 0.25 µg/mL (≈ 0.594 µM) | 0.5 µg/mL (≈ 1.19 µM) | >512 | – | – | – | – |
| COc1ccc(-n2c(-c3ccc(C(C)C)cc3)cc(CN3CCSCC3)c2C)cc1 | 0.5 µg/mL (≈ 1.19 µM) | 0.5 µg/mL (≈ 1.19 µM) | 9.76 | – | – | – | – |
| CSc1ccc(-n2c(-c3ccc(C(C)C)cc3)cc(CN3CCSCC3)c2C)cc1 | 0.5 µg/mL (≈ 1.14 µM) | 0.5 µg/mL (≈ 1.14 µM) | 229.9 | – | – | – | – |
| COc1ccc(-n2c(-c3ccc(C)cc3)cc(CN3CCSCC3)c2C)cc1 | 2 µg/mL (≈ 5.09 µM) | 1 µg/mL (≈ 2.55 µM) | 6.57 | – | – | – | – |
| CCc1ccc(-c2cc(CN3CCSCC3)c(C)n2-c2ccc(OC)cc2)cc1 | 0.5 µg/mL (≈ 1.23 µM) | 0.5 µg/mL (≈ 1.23 µM) | 36.06 | – | – | – | – |
| CSc1ccc(-n2c(-c3ccc(C)cc3)cc(CN3CCSCC3)c2C)cc1 | 1 µg/mL (≈ 2.45 µM) | 1 µg/mL (≈ 2.45 µM) | 69.06 | – | – | – | – |
| CSc1ccccc1-n1c(-c2ccc(F)cc2)cc(CN2CCSCC2)c1C | 8 µg/mL (≈ 19.4 µM) | 8 µg/mL (≈ 19.4 µM) | 4.2 | – | – | – | – |
| CSc1ccc(-n2c(-c3ccc(F)cc3)cc(CN3CCSCC3)c2C)cc1 | 1 µg/mL (≈ 2.42 µM) | 1 µg/mL (≈ 2.42 µM) | >128 | – | – | – | – |
| CSc1ccc(-c2cc(CN3CCSCC3)c(C)n2-c2ccc(C(C)C)cc2)cc1 | 0.125 µg/mL (≈ 0.286 µM) | 0.5 µg/mL (≈ 1.14 µM) | 286.24 | – | – | – | – |
| COc1ccc(-c2cc(CN3CCSCC3)c(C)n2-c2ccc(C)cc2)cc1 | 0.25 µg/mL (≈ 0.637 µM) | 0.5 µg/mL (≈ 1.27 µM) | 46.2 | – | – | – | – |
| Cc1c(CN2CCSCC2)cc(-c2ccc(F)cc2)n1-c1ccc(C(F)(F)F)cc1 | 8 µg/mL (≈ 18.4 µM) | – | 0.29 | – | – | – | – |
| COc1ccccc1-c1cc(CN2CCSCC2)c(C)n1-c1ccc(F)cc1 | > 16 µg/mL | – | – | – | – | – | – |
